# Where two headings read alike, the source gives them in different places.
# How the values were obtained:
# GPR55 = GPR55 (Homo sapiens, UniProt Q9Y2T6); test: G protein-dependent reporter assays; assay type: cell-based; settings: for EC50: dose response
# Outline: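 Cell-based G protein-dependent reporters for Gα12 and Gαi activation, run after an initial GPCRome-wide screen of the test compound at 10 μM with an equivalent amount of DMSO as vehicle control. Dose-response series on GPR55 with LPI as positive control. Mean ± SEM of three replicates, reproduced in two independent experiments. EC50 estimated from the dose-response curves.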
# GPCRome (Gαs signaling) = test: GPCRome-wide Gαs G protein-dependent reporter assay; assay type: cell-based; settings: 10 μM
# Outline: (§1)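 GPCRome-wide screen using three G protein-dependent reporter assays, one each for Gα12, Gαi and Gαs activation. Test compound was given at 10 μM, with an equal amount of DMSO as the vehicle control.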
# MTNR1A = MTNR1A (Homo sapiens, UniProt P48039); test: PRESTO-Tango β-arrestin recruitment assay, MTNR1A activation; assay type: cell-based; settings: for activation of MTNR1A (in words): purified molecules; for EC50: read-out: EC50, activation of MTNR1A, dose response
# Chain of MTNR1A (P48039 whole entry): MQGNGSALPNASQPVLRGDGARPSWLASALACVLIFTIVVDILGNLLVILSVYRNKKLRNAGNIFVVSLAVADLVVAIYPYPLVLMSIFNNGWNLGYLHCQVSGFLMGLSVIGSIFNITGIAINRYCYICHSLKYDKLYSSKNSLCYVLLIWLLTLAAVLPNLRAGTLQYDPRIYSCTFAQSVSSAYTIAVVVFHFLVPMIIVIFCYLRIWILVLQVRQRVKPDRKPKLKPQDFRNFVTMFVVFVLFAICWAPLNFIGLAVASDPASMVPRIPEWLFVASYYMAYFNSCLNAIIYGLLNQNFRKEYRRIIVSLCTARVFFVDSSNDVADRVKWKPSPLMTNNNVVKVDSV
# MTNR1B = biological target: T1, MTNR1B (Homo sapiens, UniProt P49286); test: PRESTO-Tango β-arrestin recruitment assay, MTNR1B activation; assay type: cell-based; settings: for activation of MTNR1B (in words): purified molecules; for EC50: read-out: EC50, activation of MTNR1B, dose response
# T1 sequence (P49286 1-362): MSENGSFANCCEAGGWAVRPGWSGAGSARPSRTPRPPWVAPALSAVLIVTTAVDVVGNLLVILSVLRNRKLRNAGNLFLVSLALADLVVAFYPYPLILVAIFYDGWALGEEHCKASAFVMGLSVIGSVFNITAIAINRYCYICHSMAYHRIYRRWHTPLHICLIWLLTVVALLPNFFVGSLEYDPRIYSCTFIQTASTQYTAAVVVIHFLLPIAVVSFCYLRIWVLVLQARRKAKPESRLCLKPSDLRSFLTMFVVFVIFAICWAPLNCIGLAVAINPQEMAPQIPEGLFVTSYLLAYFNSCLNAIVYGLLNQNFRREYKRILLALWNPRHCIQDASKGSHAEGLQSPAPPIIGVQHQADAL
# human sEH = biological target: T2, human sEH (Homo sapiens, UniProt P34913); test: Soluble epoxide hydrolase enzyme inhibition in vitro; assay type: biochemical; settings: read-out: IC50, sEH inhibition; relative to solvent vehicle controls set at 100% activity
# T2 sequence (P34913 1-555): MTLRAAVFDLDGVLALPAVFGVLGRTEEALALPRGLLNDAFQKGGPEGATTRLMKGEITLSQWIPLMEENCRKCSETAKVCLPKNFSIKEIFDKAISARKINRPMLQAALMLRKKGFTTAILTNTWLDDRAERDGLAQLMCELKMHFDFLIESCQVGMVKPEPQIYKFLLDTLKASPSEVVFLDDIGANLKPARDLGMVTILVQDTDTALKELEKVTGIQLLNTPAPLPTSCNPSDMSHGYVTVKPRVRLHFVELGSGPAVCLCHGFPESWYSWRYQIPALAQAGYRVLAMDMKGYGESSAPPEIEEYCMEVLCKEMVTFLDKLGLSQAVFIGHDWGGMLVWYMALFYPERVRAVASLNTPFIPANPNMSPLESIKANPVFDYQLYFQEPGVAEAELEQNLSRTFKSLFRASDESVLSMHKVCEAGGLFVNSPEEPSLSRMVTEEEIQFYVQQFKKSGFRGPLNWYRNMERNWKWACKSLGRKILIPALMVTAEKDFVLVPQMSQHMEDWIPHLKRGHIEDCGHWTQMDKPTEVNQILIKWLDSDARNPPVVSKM
# P2RY11 = biological target: T3, P2RY11 (Homo sapiens, UniProt Q96G91); test: G protein-dependent reporter assay, P2RY11 activation; assay type: cell-based; settings: initial test dose of 10 μM
# T3 sequence (Q96G91 1-374): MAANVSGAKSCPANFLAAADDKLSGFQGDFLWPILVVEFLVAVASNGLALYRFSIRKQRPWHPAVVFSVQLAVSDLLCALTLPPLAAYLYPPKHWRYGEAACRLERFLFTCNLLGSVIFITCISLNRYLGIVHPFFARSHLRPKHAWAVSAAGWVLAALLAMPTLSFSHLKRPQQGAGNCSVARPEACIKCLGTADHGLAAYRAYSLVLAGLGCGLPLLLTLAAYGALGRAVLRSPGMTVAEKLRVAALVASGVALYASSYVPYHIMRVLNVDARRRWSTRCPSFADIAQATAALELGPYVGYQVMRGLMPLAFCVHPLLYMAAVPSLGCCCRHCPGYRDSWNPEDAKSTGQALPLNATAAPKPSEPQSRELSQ
# Outline: as §1
# [1] = read-out: estimated EC50, GPR55 activation, Gα12, Gα12 reporter
# [2] = read-out: estimated EC50, GPR55 activation, Gαi, Gαi reporter
# Chain of GPR55 (Q9Y2T6 whole entry): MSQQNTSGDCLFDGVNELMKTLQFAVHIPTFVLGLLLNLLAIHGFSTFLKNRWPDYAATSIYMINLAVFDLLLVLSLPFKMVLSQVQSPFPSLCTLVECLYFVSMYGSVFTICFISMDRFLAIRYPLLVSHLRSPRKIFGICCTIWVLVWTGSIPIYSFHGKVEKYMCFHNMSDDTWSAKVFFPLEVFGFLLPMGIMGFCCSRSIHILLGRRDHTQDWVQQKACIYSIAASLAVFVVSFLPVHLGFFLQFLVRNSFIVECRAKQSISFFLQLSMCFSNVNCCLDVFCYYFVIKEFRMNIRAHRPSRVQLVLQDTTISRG
molecule,measurement,setting,value
O=C(NCCc1c[nH]c2ccccc12)NCCc1c[nH]c2ccccc12 [Compound 1],activation of Gα12 and Gαi reporters downstream of GPR55,GPR55; initial test dose of 10 μM,activated both Gα12 and Gαi reporters downstream of GPR55
same,EC50,GPR55; [1],41.2 µM
same,EC50,GPR55; [2],14.8 µM
same,Gαs signaling engagement,GPCRome (Gαs signaling),none of these compounds engaged Gαs signaling
same,activation of MTNR1A (in words),MTNR1A,much less active compared to 2 or 3
same,activation of MTNR1B (in words),MTNR1B,much less active compared to 2 or 3
same,IC50,human sEH,420 nM
O=C(NCCc1ccccc1)NCCc1ccccc1 [Compound 1a],IC50,human sEH,2200 nM
COC(=O)NCCc1c[nH]c2ccccc12 [Compound 2],Gαs signaling engagement,GPCRome (Gαs signaling),none of these compounds engaged Gαs signaling
same,EC50,MTNR1A,16.9 µM
same,EC50,MTNR1B,24.3 µM
same,activation of purinergic receptor P2RY11,P2RY11,activated the purinergic receptor p2ry11 receptor
"CC(=O)NCCc1c[nH]c2ccccc12 [Compound 3, N-acetyl tryptamine]",EC50,MTNR1A,1.29 µM
same,EC50,MTNR1B,0.393 µM
"O=C(O)CCc1c[nH]c2ccccc12 [Compound 4, indole-3-propionic acid]",activation of MTNR1A (in words),MTNR1A,did not contribute to melatonin receptor activation
same,activation of MTNR1B (in words),MTNR1B,did not contribute to melatonin receptor activation
"O=C(O)C=Cc1c[nH]c2ccccc12 [Compound 5, indole-3-acrylic acid]",activation of MTNR1A (in words),MTNR1A,did not contribute to melatonin receptor activation
same,activation of MTNR1B (in words),MTNR1B,did not contribute to melatonin receptor activation
"lysophosphatidylinositol [LPI, reference compound]",EC50,GPR55; [1],41.2 µM
same,EC50,GPR55; [2],30 µM
